The text below walks through data of PubChem BioAssay AID588621 (Sanford-Burnham Center for Chemical Genomics, 2011).

Screen size: about 360,000 compounds; about 890 (0.25%) were called active. Only a selection was taken, and actives are over-represented in it overall. Values without a mark were called inactive.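 How the source made its calls: active means inhibition at 20 µM, scaled per plate between control wells, above about 37% (limit read from the data); inactive means the rest.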

In general, inhibition refers to the change of the read-out against control, counted positive when it falls.

Tyrosine-protein phosphatase non-receptor type 5 (Homo sapiens), sequence (P54829 whole entry, looked up): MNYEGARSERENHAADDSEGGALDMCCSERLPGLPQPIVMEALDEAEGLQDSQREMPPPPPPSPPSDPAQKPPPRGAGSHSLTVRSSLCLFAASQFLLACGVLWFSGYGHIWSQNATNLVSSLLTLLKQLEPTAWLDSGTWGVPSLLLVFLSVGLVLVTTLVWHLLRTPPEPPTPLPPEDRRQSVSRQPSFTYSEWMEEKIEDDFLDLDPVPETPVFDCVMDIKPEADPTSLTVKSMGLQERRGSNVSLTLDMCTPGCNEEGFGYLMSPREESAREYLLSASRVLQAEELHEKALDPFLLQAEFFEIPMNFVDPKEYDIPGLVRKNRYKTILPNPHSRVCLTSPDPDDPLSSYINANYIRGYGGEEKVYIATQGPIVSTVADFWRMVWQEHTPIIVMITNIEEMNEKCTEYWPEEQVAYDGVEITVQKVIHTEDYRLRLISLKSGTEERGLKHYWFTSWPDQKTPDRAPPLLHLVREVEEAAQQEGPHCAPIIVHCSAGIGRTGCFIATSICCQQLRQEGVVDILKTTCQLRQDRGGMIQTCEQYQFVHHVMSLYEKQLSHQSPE

For the assay, the target named is Tyrosine-protein phosphatase non-receptor type 5 (Homo sapiens) (UniProt P54829). Kind of assay: STEP phosphatase inhibitors, primary screen, biochemical, fluorescence intensity, uHTS (AID 588621).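 Further: 0% = DMSO with enzyme and substrate and 100% = substrate only without enzyme.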 As to conditions: recombinant STEP, OMFP fluorogenic substrate, at 20 µM, stronger effect = higher value. The procedure, abridged:
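Material: STEP (striatal-enriched tyrosine phosphatase) enzyme, cell-free; Compound dosing: 20 µM single dose in 1% DMSO; Technique: fluorescence read at 480 nm ex / 540 nm em; Times: reaction 20 min, ambient temperature; Medium: 50 mM Bis-Tris pH 6.0 with 2.5 mM DTT and 0.005% Tween 20; Also added: OMFP at 25 µM.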
On to `COc1ccc(N2C(=O)/C(=C/c3ccco3)C(=O)NC2=S)cc1`, for which the inhibition was 63.7% (active).

On to `O=C(c1cc2nc(-c3ccccc3)cc(-c3ccccc3)n2n1)N1CCC2(CC1)OCCO2`, for which the inhibition is 0.4%.

For the molecule `COc1ccc(-n2c(-c3ccccc3)nc3ccccc3c2=O)cc1`, the inhibition is -0.9%.

Consider `CN(C)CCN(CC1CCCN(Cc2ccccc2F)C1)C(=O)Cc1ccc(F)c(F)c1` (stereo not given), for which the inhibition was -2%.

Regarding `CC1CC=CCC12C(=O)NC(=S)NC2=O` (stereo not given), the inhibition was 0%.
